This is an account of results in ChEMBL document CHEMBL1806410, “Design and synthesis of pyridine-substituted itraconazole analogues with improved antifungal activities, water solubility and bioavailability” (Bioorg Med Chem Lett, 2011).

Series [1] concerns Aspergillus flavus. In words: Antifungal activity against Aspergillus flavus JLC 30784 by broth microdilution method. Format: functional. In outline:
(§1)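 MICs were determined by broth microdilution following NCCLS guidelines (M38-P for filamentous fungi). The panel covered four yeast species and two Aspergillus species, with two strains per species. Itraconazole served as positive control.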

Series [2] concerns Pichia kudriavzevii. The experiment in a line: Antifungal activity against Candida krusei JLC 30386 by broth microdilution method. In kind it is functional. In outline: as §1
Background: In broth dilution the organism is exposed to a series of concentrations in liquid medium.

Series [3] relates to Pichia kudriavzevii. The experiment in a line: Antifungal activity against Candida krusei JLC 30366 by broth microdilution method. Format: functional. In outline: as §1
For series [4], the system named is Candida albicans. The experiment in a line: Antifungal activity against Candida albicans JLC 30364 by broth microdilution method. In kind it is functional. In outline:
as §1

The subject of series [5] is Candida parapsilosis. In words: Antifungal activity against Candida parapsilosis JLC 30365 by broth microdilution method. Format: functional. Conditions: Lodderomyces parapsilosis. The method, boiled down: as §1
For series [6], the system named is Candida albicans. In words: Antifungal activity against Candida albicans JLC 31374 by broth microdilution method. Format: functional. In outline: as §1
Series [7] deals with Cryptococcus neoformans. In words: Antifungal activity against Cryptococcus neoformans JLC 50122 by broth microdilution method. In kind it is functional. In outline: as §1
Series [8] concerns Aspergillus fumigatus. The experiment in a line: Antifungal activity against Aspergillus fumigatus JLC 30506 by broth microdilution method. In kind it is functional. In outline:
as §1

Series [9] has as its system Aspergillus flavus. The experiment in a line: Antifungal activity against Aspergillus flavus JLC 40437 by broth microdilution method. Format: functional. The method, boiled down: as §1
In series [10] the test system is Candida parapsilosis. In words: Antifungal activity against Candida parapsilosis JLC 30275 by broth microdilution method. Format: functional. The note with it: Lodderomyces parapsilosis. The method, boiled down:
as §1

The subject of series [11] is Cryptococcus neoformans. The experiment in a line: Antifungal activity against Cryptococcus neoformans JLC 50123 by broth microdilution method. In kind it is functional. In outline: as §1
Series [12] relates to Aspergillus fumigatus. In words: Antifungal activity against Aspergillus fumigatus JLC 30883 by broth microdilution method. Format: functional. The method, boiled down: as §1
Series [13] in a line: AUC (0 to t) in rat at 10 mg/kg, po administered as single dose. In kind it is ADME, organism-based. Details: dose 10 mg/kg, route oral. Conditions: plasma. In outline:
(§2)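 Rats received a single dose of compound, either oral (10 mg/kg) or intravenous (10, 5 or 2.5 mg/kg). Plasma levels were followed, and the reported parameters were Cmax, Tmax, AUC0–t, half-life, clearance and bioavailability (F).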

Series [14] in a line: Solubility of the compound in water at pH 1.2. Format: physicochemical. The note with it: water, read-out: solubility.
A short description of series [15]: Cmax in rat at 10 mg/kg, po administered as single dose. In kind it is ADME, organism-based. Details: dose 10 mg/kg, route oral. Conditions: in vivo. The method, boiled down:
as §2

Series [16] in a line: Tmax in rat at 10 mg/kg, po administered as single dose. In kind it is ADME, organism-based. Details: dose 10 mg/kg, route oral. Conditions: in vivo. The method, boiled down:
as §2

The nature of series [17]: Half life in rat at 10 mg/kg, po administered as single dose. Also noted: dose 10 mg/kg, route oral. In kind it is ADME, organism-based. Conditions: in vivo. In outline: as §2

Each structure is given as a SMILES string. Converted amounts (≈) assume the structure as drawn.

Take `CCC(C)n1ncn(-c2ccc(N3CCN(c4ccc(OC[C@H]5CO[C@](Cn6cncn6)(c6ccc(F)cc6F)O5)cc4)CC3)cn2)c1=O` (some centres undefined): the MIC (in general, the lowest concentration found to suppress growth) with Aspergillus flavus [1] was 0.5 µg/mL (≈ 0.742 µM); with Pichia kudriavzevii [2], 0.0625 µg/mL (≈ 0.0928 µM); against Pichia kudriavzevii [3], 0.0625 µg/mL (≈ 0.0928 µM); in the series on Candida albicans [4] it was 0.03 µg/mL (≈ 0.0445 µM); in the series with Candida parapsilosis [5], 0.5 µg/mL (≈ 0.742 µM); against Candida albicans [6], 0.03 µg/mL (≈ 0.0445 µM). Moreover, the MIC amounted to 1 µg/mL (≈ 1.48 µM) against Cryptococcus neoformans [7]; 0.5 µg/mL (≈ 0.742 µM) with Aspergillus fumigatus [8]; 0.5 µg/mL (≈ 0.742 µM) in the series with Aspergillus flavus [9]; 0.5 µg/mL (≈ 0.742 µM) with Candida parapsilosis [10]; 1 µg/mL (≈ 1.48 µM) against Cryptococcus neoformans [11]; 0.5 µg/mL (≈ 0.742 µM) with Aspergillus fumigatus [12].
In the case of `CC(C)Cn1ncn(-c2ccc(N3CCN(c4ccc(OC[C@H]5CO[C@](Cn6cncn6)(c6ccc(F)cc6F)O5)cc4)CC3)cn2)c1=O`, the MIC stood at 0.0625 µg/mL (≈ 0.0928 µM) in the series with Aspergillus flavus [1]; 0.125 µg/mL (≈ 0.186 µM) against Pichia kudriavzevii [2]; 0.125 µg/mL (≈ 0.186 µM) in the series with Pichia kudriavzevii [3]; 0.015 µg/mL (≈ 0.0223 µM) against Candida albicans [4]; 0.25 µg/mL (≈ 0.371 µM) against Candida parapsilosis [5]; 0.015 µg/mL (≈ 0.0223 µM) in the series on Candida albicans [6]. In addition, the MIC in the series on Cryptococcus neoformans [7] worked out at 0.25 µg/mL (≈ 0.371 µM); against Aspergillus fumigatus [8], 0.125 µg/mL (≈ 0.186 µM); against Aspergillus flavus [9], 0.0625 µg/mL (≈ 0.0928 µM); in the series with Candida parapsilosis [10] it was 0.25 µg/mL (≈ 0.371 µM); in the series on Cryptococcus neoformans [11], 0.25 µg/mL (≈ 0.371 µM); against Aspergillus fumigatus [12], 0.125 µg/mL (≈ 0.186 µM).
Consider `CC(C)n1ncn(-c2ccc(N3CCN(c4ccc(OC[C@H]5CO[C@](Cn6cncn6)(c6ccc(F)cc6F)O5)cc4)CC3)cn2)c1=O`, for which the AUC(0-t) (commonly the area under the concentration-time curve up to a stated or last time point) in series [13] amounted to 1220 ng·h/mL. Besides, the MIC was 0.125 µg/mL (≈ 0.189 µM) with Aspergillus flavus [1]; 0.0625 µg/mL (≈ 0.0947 µM) with Pichia kudriavzevii [2]; 0.0625 µg/mL (≈ 0.0947 µM) in the series with Pichia kudriavzevii [3]; 0.0075 µg/mL (≈ 0.0114 µM) against Candida albicans [4]; 0.25 µg/mL (≈ 0.379 µM) in the series on Candida parapsilosis [5]; 0.0075 µg/mL (≈ 0.0114 µM) in the series with Candida albicans [6]. Also, the MIC amounted to 0.25 µg/mL (≈ 0.379 µM) in the series with Cryptococcus neoformans [7]; 0.125 µg/mL (≈ 0.189 µM) in the series with Aspergillus fumigatus [8]; 0.125 µg/mL (≈ 0.189 µM) with Aspergillus flavus [9]; 0.25 µg/mL (≈ 0.379 µM) against Candida parapsilosis [10]; 0.25 µg/mL (≈ 0.379 µM) with Cryptococcus neoformans [11]; 0.125 µg/mL (≈ 0.189 µM) against Aspergillus fumigatus [12]. The solubility (in general, how much of the substance goes into solution per volume) in series [14] came out at 320 µg/mL (≈ 485 µM). For the same molecule, the Cmax (as a rule, the highest concentration seen after dosing) in series [15] was 159 ng/mL. Also, the Tmax (commonly the time from dosing to the highest level) in [16] amounted to 3 h. Moreover, the half-life (usually how long it takes for the measured level to halve) in series [17] is 3.45 h.
As to `CCC(CC)n1ncn(-c2ccc(N3CCN(c4ccc(OC[C@H]5CO[C@](Cn6cncn6)(c6ccc(F)cc6F)O5)cc4)CC3)cn2)c1=O`, the MIC against Aspergillus flavus [1] is 0.0625 µg/mL (≈ 0.0909 µM); against Pichia kudriavzevii [2], 0.125 µg/mL (≈ 0.182 µM); in the series with Pichia kudriavzevii [3], 0.125 µg/mL (≈ 0.182 µM); against Candida albicans [4], 0.0625 µg/mL (≈ 0.0909 µM); with Candida parapsilosis [5], 0.5 µg/mL (≈ 0.727 µM); against Candida albicans [6], 0.0625 µg/mL (≈ 0.0909 µM). Besides, the MIC in the series on Cryptococcus neoformans [7] was 0.125 µg/mL (≈ 0.182 µM); in the series with Aspergillus fumigatus [8], 0.5 µg/mL (≈ 0.727 µM); in the series with Aspergillus flavus [9], 0.0625 µg/mL (≈ 0.0909 µM); against Candida parapsilosis [10], 0.5 µg/mL (≈ 0.727 µM); against Cryptococcus neoformans [11], 0.125 µg/mL (≈ 0.182 µM); in the series with Aspergillus fumigatus [12] it was 0.5 µg/mL (≈ 0.727 µM).
As to `CC(CO)n1ncn(-c2ccc(N3CCN(c4ccc(OC[C@H]5CO[C@](Cn6cncn6)(c6ccc(F)cc6F)O5)cc4)CC3)cn2)c1=O` (some centres undefined), the MIC against Aspergillus flavus [1] came out at 0.125 µg/mL (≈ 0.185 µM); in the series on Pichia kudriavzevii [2], 0.0625 µg/mL (≈ 0.0925 µM); with Pichia kudriavzevii [3], 0.0625 µg/mL (≈ 0.0925 µM); against Candida albicans [4] it was 0.0625 µg/mL (≈ 0.0925 µM); with Candida parapsilosis [5], 0.5 µg/mL (≈ 0.74 µM); in the series on Candida albicans [6], 0.0625 µg/mL (≈ 0.0925 µM). Also, the MIC turned out to be 0.0625 µg/mL (≈ 0.0925 µM) in the series with Cryptococcus neoformans [7]; 1 µg/mL (≈ 1.48 µM) in the series on Aspergillus fumigatus [8]; 0.125 µg/mL (≈ 0.185 µM) with Aspergillus flavus [9]; 0.5 µg/mL (≈ 0.74 µM) against Candida parapsilosis [10]; 0.0625 µg/mL (≈ 0.0925 µM) with Cryptococcus neoformans [11]; 1 µg/mL (≈ 1.48 µM) in the series with Aspergillus fumigatus [12].
Take `O=c1n(-c2ccc(N3CCN(c4ccc(OC[C@H]5CO[C@](Cn6cncn6)(c6ccc(F)cc6F)O5)cc4)CC3)cn2)cnn1CCO`: the MIC with Aspergillus flavus [1] is 0.03 µg/mL (≈ 0.0453 µM); in the series on Pichia kudriavzevii [2], 0.03 µg/mL (≈ 0.0453 µM); against Pichia kudriavzevii [3], 0.03 µg/mL (≈ 0.0453 µM); in the series with Candida albicans [4], < 0.0156 µg/mL; in the series on Candida parapsilosis [5] it was 0.0156 µg/mL (≈ 0.0236 µM); in the series on Candida albicans [6], < 0.0156 µg/mL. Moreover, the MIC against Cryptococcus neoformans [7] was < 0.0156 µg/mL; in the series on Aspergillus fumigatus [8], 0.5 µg/mL (≈ 0.756 µM); against Aspergillus flavus [9], 0.03 µg/mL (≈ 0.0453 µM); in the series with Candida parapsilosis [10], 0.0156 µg/mL (≈ 0.0236 µM); in the series with Cryptococcus neoformans [11] it was < 0.0156 µg/mL; against Aspergillus fumigatus [12] it was 0.5 µg/mL (≈ 0.756 µM).
As to `CC(CO)Cn1ncn(-c2ccc(N3CCN(c4ccc(OC[C@H]5CO[C@](Cn6cncn6)(c6ccc(F)cc6F)O5)cc4)CC3)cn2)c1=O` (some centres undefined), the minimum inhibitory concentration (MIC) with Aspergillus flavus [1] was 0.125 µg/mL (≈ 0.181 µM); in the series on Pichia kudriavzevii [2], < 0.0156 µg/mL; with Pichia kudriavzevii [3], < 0.0156 µg/mL; with Candida albicans [4], < 0.0156 µg/mL; against Candida parapsilosis [5], < 0.0156 µg/mL; in the series on Candida albicans [6] it was < 0.0156 µg/mL. The MIC is 0.03 µg/mL (≈ 0.0435 µM) in the series with Cryptococcus neoformans [7]; 0.5 µg/mL (≈ 0.725 µM) in the series on Aspergillus fumigatus [8]; 0.125 µg/mL (≈ 0.181 µM) in the series with Aspergillus flavus [9]; < 0.0156 µg/mL in the series on Candida parapsilosis [10]; 0.03 µg/mL (≈ 0.0435 µM) against Cryptococcus neoformans [11]; 0.5 µg/mL (≈ 0.725 µM) against Aspergillus fumigatus [12].
